Activity calls are given as the source filed them. The calls are words filed in the database; no cut-off is given here.
How the values were obtained:
[1] = Inhibition of quorum sensing regulated bioluminescence in wild type Vibrio harveyi BB120 after 5 hrs by luminescence assay
How it was run: (§1)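 Twofold compound dilutions in LM broth; OD600-adjusted (0.4) AB-grown overnight culture diluted 1:100 in Luria-Marine broth, 200 µl per well. Incubated 5 h at 30 °C with aeration; luminescence imaged by CCD camera. IC50 = concentration inhibiting luminescence by 50%, fitted from gradients in 2–3 independent experiments (2–3 repeats each); top concentration 1000 µM.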

Vibrio harveyi [2] = test: Antimicrobial activity against wild type Vibrio harveyi BB120; assay type: functional
How it was run: (§2)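 Overnight AB-medium culture, OD600 adjusted to 0.4, diluted 1:100 into Luria-Marine broth and added to twofold compound dilutions in LM broth, 200 µl per well. Incubated 5 h at 30 °C with aeration under breathable seal; growth read as OD600. GIC50 = concentration reducing OD600 by 50%, from gradients in 2–3 independent experiments, 2–3 repeats each; highest concentration tested 1000 µM.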

Salmonella typhimurium [3] = test: Antimicrobial activity against Salmonella Typhimurium ATCC 14028 assessed as inhibition of biofilm formation after 48 hrs using crystal violet staining by microtiter plate assay; assay type: functional, organism-based, Salmonella enterica subsp. enterica serovar Typhimurium; conditions: Salmonella enterica, ATCC 14028, 48 h
How it was run: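 Peg-lid biofilm assay: overnight LB culture diluted 1:100 into TSB 1/20, ca. 1×10⁶ cells added to twofold compound dilutions, 200 µl total per well. Static incubation 48 h at 16 °C; lid moved to fresh medium with compound after 24 h. IC50 from concentration gradients, 2–3 independent experiments, 2–3 repeats each.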

Salmonella typhimurium [4] = test: Antimicrobial activity against Salmonella Typhimurium ATCC 14028 assessed as effect on planktonic growth at 250 uM after 36 hrs by microtiter plate assay; assay type: functional, organism-based; conditions: Salmonella enterica subsp. enterica serovar Typhimurium
How it was run: (§3)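 Overnight LB culture diluted 1:200 in TSB 1/20; 300 µl per well; compound serial dilutions made in EtOH, 3 µl added per well in triplicate; solvent-only controls in three- or fourfold. Incubated at 16 °C for at least 36 h with continuous shaking in Bioscreen reader; OD600 read every 15 min; growth curves compared with untreated controls.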

Salmonella typhimurium [5] = test: Antimicrobial activity against Salmonella Typhimurium ATCC 14028 assessed as effect on planktonic growth at 100 uM after 36 hrs by microtiter plate assay; assay type: functional, organism-based; conditions: Salmonella enterica subsp. enterica serovar Typhimurium; how it was run: as §3
Vibrio harveyi [6] = test: Inhibition of quorum sensing regulated bioluminescence in Vibrio harveyi BNL258 harboring hfq::Tn5lacZ mutant quorum sensing after 5 hrs by luminescence assay
How it was run: (§4)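 Twofold serial dilutions in Luria-Marine broth; overnight culture (grown in AB medium) adjusted to OD600 0.4, diluted 1:100 and added 1:1 to wells (200 µl total). Incubated 5 h at 30 °C with aeration under breathable seal. Luminescence read by CCD camera, OD600 also measured. Luminescence expressed as percentage of untreated control of the same strain.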

Vibrio harveyi [7] = test: Inhibition of quorum sensing regulated bioluminescence in Vibrio harveyi JAF483 luxO D47A linked to Kan mutant quorum sensing after 5 hrs by luminescence assay; how it was run: as §4
Vibrio harveyi [8] = test: Inhibition of quorum sensing regulated bioluminescence in Vibrio harveyi JAF553 luxU H58A linked to Kan mutant quorum sensing after 5 hrs by luminescence assay; how it was run: as §4
L1210 = test: Cytotoxicity against mouse L1210 cells assessed as inhibition of cell proliferation after 2 days by coulter counter assay; assay type: cell-based; conditions: L1210, 48 h
How it was run: (§5)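 Cells suspended at 300,000–500,000 cells/mL; 100 µL added to equal volume of compound dilution in 96-well plates. Incubated at 37 °C for 2 days (L1210, FM3A), 3 days (CEM) or 4 days (HeLa, OST). Cell number counted by Coulter counter; IC50 = concentration inhibiting proliferation by 50%.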

FM3A = test: Cytotoxicity against mouse FM3A cells assessed as inhibition of cell proliferation after 2 days by coulter counter assay; assay type: cell-based; conditions: 48 h; how it was run: as §5
CCRF-CEM = test: Cytotoxicity against human CEM cells assessed as inhibition of cell proliferation after 3 days by coulter counter assay; assay type: cell-based; conditions: 72 h; how it was run: as §5
HeLa = test: Cytotoxicity against human HeLa cells assessed as inhibition of cell proliferation after 4 days by coulter counter assay; assay type: cell-based; conditions: 96 h; how it was run: as §5
OST = test: Cytotoxicity against human thymidine kinase deficient OST cells assessed as inhibition of cell proliferation after 4 days by coulter counter assay; assay type: cell-based; conditions: 96 h; how it was run: as §5
Salmonella typhimurium [9] = test: Antimicrobial activity against Salmonella Typhimurium ATCC 14028 assessed as effect on planktonic growth at 10 uM after 36 hrs by microtiter plate assay; assay type: functional, organism-based; conditions: Salmonella enterica subsp. enterica serovar Typhimurium; how it was run: as §3
Salmonella typhimurium [10] = test: Antimicrobial activity against Salmonella Typhimurium ATCC 14028 assessed as effect on planktonic growth at 1 uM after 36 hrs by microtiter plate assay; assay type: functional, organism-based; conditions: Salmonella enterica subsp. enterica serovar Typhimurium; how it was run: as §3
Vibrio harveyi [11] = test: Antimicrobial activity against wild type Vibrio harveyi BB120 at 1000 uM; assay type: functional, organism-based; how it was run: as §2
[12] = Inhibition of quorum sensing regulated bioluminescence in wild type Vibrio harveyi BB120 at 1000 uM after 5 hrs by luminescence assay; how it was run: as §1

SMILES | IC50 [1] | GI50 (Vibrio harveyi [2]) | IC50 (Salmonella typhimurium [3]) | Activity (Salmonella typhimurium [4]) | Activity (Salmonella typhimurium [5]) | Activity (Salmonella typhimurium [9]) | Activity (Salmonella typhimurium [10]) | further results
CCCCCCCCC1=C(Br)/C(=C/Br)OC1=O | 3.41 µM | 267 µM |  |  |  |  |  | 
CCCCCCCCCCC1=C(Br)/C(=C/Br)OC1=O | 26.6 µM | > 300 µM |  |  |  |  |  | 
CCCCCCC1=C(Br)C(=O)OC1=O [BROMOHEXYLMALEIC ANHYDRIDE] | 10.6 µM | 208 µM | 65.9 µM | inactive | inactive |  |  | Activity (Vibrio harveyi [6]): Active; Activity (Vibrio harveyi [7]): Active; Activity (Vibrio harveyi [8]): Active; IC50 (L1210): 208 µM; IC50 (FM3A): 243 µM; IC50 (CCRF-CEM): 90 µM; IC50 (HeLa): 156 µM; IC50 (OST): 43 µM
C=C1OC(=O)C(CCCCCC)=C1Br | 1.36 µM | 36.3 µM | 19.4 µM | Active | Active | inactive |  | Activity (Vibrio harveyi [6]): Active; Activity (Vibrio harveyi [7]): Active; Activity (Vibrio harveyi [8]): Active; IC50 (L1210): 8.5 µM; IC50 (FM3A): 16 µM; IC50 (CCRF-CEM): 7.5 µM; IC50 (HeLa): 48 µM; IC50 (OST): 2 µM
CCCCC1=C(Br)C(=C(Br)Br)OC1=O | 14.4 µM | 20.5 µM |  |  |  |  |  | 
CCCCCCC1=C/C(=C/Br)OC1=O |  |  | > 1000 µM |  |  |  |  | 
CCCC(OC(C)=O)C1=C(Br)/C(=C/Br)OC1=O (stereo unspecified) | 50.1 µM | 147 µM | 132 µM | inactive | inactive | inactive | inactive | 
CCCCC1=CC(=C(Br)Br)OC1=O | 18.9 µM | 141 µM | 148 µM |  |  |  |  | 
CC(Br)C1=C(Br)/C(=C/Br)OC1=O (stereo unspecified) | 6.34 µM | 16.1 µM | 4.5 µM | Active | Active | inactive | inactive | 
CC(=O)OC(C)C1=CC(=C(Br)Br)OC1=O (stereo unspecified) |  |  | 162 µM | inactive | inactive | inactive | inactive | 
CC(=O)OC(C)C1=C(Br)C(=C(Br)Br)OC1=O (stereo unspecified) | 6.31 µM | 25.4 µM | 7.29 µM | Active | inactive | inactive | inactive | 
CCCC(Br)C1=C(Br)/C(=C/Br)OC1=O (stereo unspecified) | 1.18 µM | 4.04 µM | 5.71 µM | Active | Active | inactive | inactive | 
CC(Br)C1=CC(=C(Br)Br)OC1=O (stereo unspecified) | 0.774 µM | 3.07 µM | 1.17 µM | Active | Active | Active | inactive | 
CCC1=C(Br)/C(=C/Br)OC1=O | 9.27 µM | 10.8 µM | 17.9 µM | Active | inactive | inactive |  | IC50 (L1210): 284 µM; IC50 (FM3A): > 500 µM; IC50 (CCRF-CEM): 208 µM; IC50 (HeLa): 39 µM; IC50 (OST): 6.3 µM
CCCCC1=C(Br)/C(=C/Br)OC1=O | 1.36 µM | 65.3 µM | 23.1 µM | Active | inactive | inactive |  | 
CCCCCCC1=C(Br)/C(=C/Br)OC1=O | 11.9 µM | 34 µM | 10.7 µM | Active | inactive | inactive |  | 
CCCC(Br)C1=CC(=C(Br)Br)OC1=O (stereo unspecified) | 0.2 µM | 1.07 µM | 1.31 µM | Active | Active | inactive | inactive | 
CCCCCCC1=CC(=O)OC1=O | 97.8 µM | 640 µM | > 1000 µM |  |  |  |  | 
O=C1C=C(Br)/C(=C/Br)O1 | 2.71 µM | 3.16 µM |  |  |  |  |  | 
O=C1C=CC(=C(Br)Br)O1 | 2.88 µM | 25.5 µM |  |  |  |  |  | 
CCC1=C(Br)C(=C(Br)Br)OC1=O | 1.15 µM | 2.26 µM | 57.5 µM |  | inactive | inactive |  | 
CCC1=CC(=C(Br)Br)OC1=O | 105 µM | 325 µM | 200 µM | inactive | inactive | inactive |  | 
CCCCCC(Br)C1=C(Br)/C(=C/Br)OC1=O (stereo unspecified) | 5.21 µM | 7.27 µM | 3.23 µM | inactive | inactive | inactive | inactive | 
O=C1C=C/C(=C/Br)O1 | 4.07 µM | 15.7 µM |  |  |  |  |  | 
CCCCCCCCCCCCC1=C(Br)/C(=C/Br)OC1=O |  |  |  |  |  |  |  | GI50 (Vibrio harveyi [11]): inactive; IC50 [12]: Not Active
CCCCCCC1=CC(=C(Br)Br)OC1=O | 84 µM | 197 µM | 160 µM |  |  |  |  | 
CC(Br)C1=C(Br)C(=C(Br)Br)OC1=O (stereo unspecified) | 2.76 µM | 9.74 µM | 4.09 µM | inactive | inactive | inactive | inactive | 
